A word on the inhibition: it is the share of the control response that was lost under treatment. As usually defined, the IC50 is the concentration that inhibits the measured activity by half.

The structures appear in SMILES notation.

Experimental findings from ChEMBL document CHEMBL2401738, “Construction and functionalization of pyranone ring fused with pyran moiety: design and synthesis of novel pyrano[4,3-b]pyran-5(4H)-ones as potential inhibitors of sirtuins” (Bioorg Med Chem Lett, 2013) are described below.

For one experiment, the system named is Saccharomyces cerevisiae. The experiment is described as follows: Inhibition of Saccharomyces cerevisiae TEL::URA3 SIR2-mediated URA3 reporter gene silencing at 50 uM after 24 to 48 hrs in presence of 5-FOA relative to control. In a few lines:
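Yeast strain with telomere-integrated URA3 reporter. Sir2 silencing of URA3 allows growth in 5-fluoroorotic acid, and inhibition of the yeast SIRT1 homologue Sir2 is scored by reduced growth in 5-FOA. Stereoisomer mixtures were tested unseparated at a single fixed concentration of 50.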
For orientation: A reporter such as luciferase makes a cellular process visible.
With `CCCCC#Cc1c(-c2ccccc2)oc(=O)c2c1OC1=C(C(=O)CC(C)(C)C1)C2c1cccc(O)c1` (configuration not stated), the inhibition is 1.01%. For `CC1(C)CC(=O)C2=C(C1)Oc1c(I)c(-c3ccccc3)oc(=O)c1C2c1ccco1` (configuration not stated), the inhibition is 15.3%. The same measure, in the same setting: next, `CC1(C)CC(=O)C2=C(C1)Oc1c(I)c(-c3ccccc3)oc(=O)c1C2c1cccs1` (configuration not stated): 43.2%; `CC1(C)CC(=O)C2=C(C1)Oc1c(-c3ccccc3)c(-c3ccccc3)oc(=O)c1C2c1cccc(O)c1` (configuration not stated): 3.3%; `CCOC(=O)C1=C(C)Oc2c(-c3ccc(O)cc3)c(-c3ccccc3)oc(=O)c2C1c1cccc(F)c1` (configuration not stated): 1.51%. Regarding `CC1(C)CC(=O)C2=C(C1)Oc1c(I)c(-c3ccccc3)oc(=O)c1C2c1ccc(F)cc1` (configuration not stated), the inhibition was 49.5%. Same read-out and setting: under `CCC1C2=C(CC(C)(C)CC2=O)Oc2c(I)c(-c3ccccc3)oc(=O)c21` (configuration not stated) stands 43.9%; under `COc1ccc(C2C3=C(CC(C)(C)CC3=O)Oc3c(I)c(-c4ccccc4)oc(=O)c32)cc1` (configuration not stated), 32.4%.

For `CCOC(=O)C1=C(C)Oc2c(I)c(-c3ccccc3)oc(=O)c2C1c1cccc(F)c1` (configuration not stated), the inhibition came out at 0.5%.

On to `CC1(C)CC(=O)C2=C(C1)Oc1c(I)c(C3(O)CCCCC3)oc(=O)c1C2c1ccc(F)cc1` (configuration not stated), for which the inhibition stood at 25.3%.

System in a further experiment: not listed separately
The experiment is described as follows: (§1) Inhibition of Saccharomyces cerevisiae TEL::URA3 SIR2-mediated URA3 reporter gene silencing after 24 to 48 hrs in presence of 5-FOA. In short, it runs like this:
(§2)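 Yeast cell-based reporter silencing assay with URA3 integrated in the telomeric region. Sir2-mediated silencing of URA3 permits growth in 5-fluoroorotic acid, so Sir2 inhibition is read as loss of growth on 5-FOA. Compounds were tested as unseparated stereoisomer mixtures over a dose range, and IC50 was taken from the dose-response.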
In the case of `CCC1C2=C(CC(C)(C)CC2=O)Oc2c(I)c(-c3ccccc3)oc(=O)c21` (configuration not stated), the concentration for half-maximal inhibition (IC50) was determined as 78 µM.

A further experiment has as its system Saccharomyces cerevisiae. Described as §1. In short, it runs like this: as §2
As to `CCC1C2=C(CC(C)(C)CC2=O)Oc2c(I)c(-c3ccccc3)oc(=O)c21` (configuration not stated), the inhibition entry is “Dose-dependent effect”.
